Bioassay records (PubChem)
Compounds with a hit are over-represented: about 1.1% of the library has one in this group of screens.
Diaphorase inh: counter-screen for diaphorase-based assays: diaphorase inhibitors and chemical oxidizers; diaphorase resazurin-to-resorufin fluorescence, NADH, 16 min; bacterial (C. kluyveri) enzyme, not human; 190,000 compounds, 0.69% hits; inhibition, % at 20 µM; AID 1217;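 active means primary screen inhibition at 20 µM above a set limit, cut at about 50% in these data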;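 further: plate controls were DMSO with full reaction for no effect and wells lacking NADH for full effect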
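Detection: fluorescence of resorufin formed from resazurin, Ex 544/Em 590 nm; test system: Clostridium kluyveri diaphorase enzyme; amount: 0.14 U/mL diaphorase, enzyme working solution; times: 16-min room-temperature incubation before reading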
G6PDH CS: counter-screen for G6PDH assay hits: L. mesenteroides G6PDH inhibition. Purified L. mesenteroides G6PDH, diaphorase/resazurin coupled fluorescence, 45 min. inhibition, % at 5 µM. 200,000 compounds, 0.12% hits. AID 1020; in the data active means inhibition above about 50%
PMI act hi M6P: activators of human phosphomannose isomerase at near-saturating mannose 6-phosphate; 190,000 compounds, 0.34% hits; activation factor at 20 µM; coupled PMI enzyme assay, resazurin fluorescence, 20 min; stronger effect = higher value; 1 = untreated enzyme, 0 = substrate-free blank; P34949;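 active means activation factor of 2 or more at 20 µM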
Target sequence (P34949 whole entry, looked up): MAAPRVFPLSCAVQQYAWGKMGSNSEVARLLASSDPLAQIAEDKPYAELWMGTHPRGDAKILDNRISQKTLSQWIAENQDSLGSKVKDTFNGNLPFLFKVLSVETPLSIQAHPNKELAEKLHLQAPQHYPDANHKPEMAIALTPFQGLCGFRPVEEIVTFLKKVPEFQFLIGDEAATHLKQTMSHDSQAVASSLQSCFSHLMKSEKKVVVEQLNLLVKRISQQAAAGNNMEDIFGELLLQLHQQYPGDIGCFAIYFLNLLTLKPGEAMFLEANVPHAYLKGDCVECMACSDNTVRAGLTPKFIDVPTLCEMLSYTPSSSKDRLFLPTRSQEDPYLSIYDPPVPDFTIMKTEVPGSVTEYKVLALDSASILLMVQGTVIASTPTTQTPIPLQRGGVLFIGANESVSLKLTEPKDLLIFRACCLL
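Test system: human PMI in coupled enzyme assay; Input: PMI at 15 ng/mL final; Medium: HEPES buffer, pH 7.4; Schedule: 20 min incubation at room temperature; Technique: resorufin fluorescence at Ex 544/Em 590 nm; Compound: 20 µM single dose; Probe or stimulus: Near-saturating mannose-6-phosphate, 1.0 mM.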
Diaphorase act: activates diaphorase or chemically reduces, flagging diaphorase assay artifacts | AID 1229 | activation factor at 20 µM | Diaphorase/resazurin coupled assay, resorufin fluorescence, 16 min; stronger effect = higher value; 1 = vehicle wells, 0 = NADH-free wells | 190,000 compounds, 0.005% hits;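 active means diaphorase activity raised at least twofold by the compound at 20 µM; inactive means activation factor below 2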
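Material: purified diaphorase enzyme from Clostridium kluyveri; Also added: 0.114 mM NADH and 0.1 mM resazurin, final amounts; Doses: single compound dose of 20 µM, 1% DMSO final; Times: 16 min enzyme reaction, ambient temperature; Detection: resorufin fluorescence, excitation 544 nm, emission 590 nm; Measure: increased resorufin signal from activators or reducing compounds.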
PMI activator: increases human mannose-6-phosphate isomerase activity; activation factor at 20 µM; 190,000 compounds, 0.005% hits; P34949; purified human PMI, coupled resazurin fluorescence, 20 min; stronger effect = higher value; 1 = vehicle control, 0 substrate-free wells;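 active means activation factor of 2 or more at 20 µM, relative to plate controls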
Tb hexokinase: blocks Trypanosoma brucei hexokinase 1 activity; inhibition, % at 10 µM; 220,000 compounds, 0.11% hits; recombinant TbHK1, G6PDH-coupled NADH A340; AID 1430;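 active means inhibition of 50% or more in the single-dose primary screen; inactive means inhibition below 50%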
Numbers without * were called inactive; · = no result given.

SMILES | Diaphorase inh | G6PDH CS | PMI act hi M6P | Diaphorase act | PMI activator | Tb hexokinase
CCCc1nc2oc3ccccc3c(=O)c2c(=O)n1CCCOC | · | · | · | · | · | -4.0
NS(=O)(=O)c1ccc(CCNC(=O)c2cc(-c3cc(Cl)ccc3O)n[nH]2)cc1 | · | · | · | · | · | -6.7
Cc1c2ccccc2nc2c(F)c(NCCO)c(F)c(F)c12 | 53.1* | 6.4 | 0.7 | 0.5 | 1 | -3.7
CSc1ccc(/C=N/NC(=O)c2ccccc2Cl)cc1 | 58.5* | 0.1 | 1 | 0.4 | 0.9 | -27.5
CC1(CCc2ccccc2)NC(=S)N(c2ccc(Cl)cc2)N1 (configuration not stated) | 8.1 | 17.3 | 2.7* | 0.9 | 1.7 | 0.6
CN(C(=O)COc1ccc(S(=O)(=O)N2CCOCC2)cc1[N+](=O)[O-])C1CCS(=O)(=O)C1 (configuration not stated) | · | · | · | · | · | -12.4
Oc1c(CN2CCCCC2)cc(Br)c2cccnc12 | 57.2* | 35.5 | 0.4 | 0.4 | 0.5 | 0.9
Cn1nc(C(F)(F)F)c(-c2ccc(F)cc2)c1NC(=O)c1cccnc1 | · | · | · | · | · | -9.7
O=Nc1c(-c2cccc([N+](=O)[O-])c2)nc2ncccn12 | · | · | · | · | · | -19.9
CCOc1ccc(NC(=S)Nc2cccc3cnccc23)cc1 | 55.0* | -2.0 | 0.4 | 0.4 | 0.4 | -8.7
Cc1ccc2c(C)cc(=S)[nH]c2c1 | 6.8 | -4.9 | 2.8* | 0.9 | 1.8 | -2.5
CN1c2cccc3cccc(c23)N(C)C1c1cccs1 | 48.1 | 21.8 | 0.4 | 0.5 | 0.6 | -0.8
CC(=O)c1cc(C(=O)N2CCc3c([nH]c4ccccc34)C2C2CCCCC2)[nH]n1 (configuration not stated) | 30.0 | 11.1 | 0.9 | 0.7 | 0.8 | -5.1
COc1cc(CNc2ccc3[nH]c(=O)[nH]c3c2)ccc1OCC(=O)NC(C)(C)C | 69.2* | 14.0 | 0.3 | 0.3 | 0.2 | -0.7
O=C1CC(NNc2ccccc2)C(=O)N1c1ccccc1 (configuration not stated) | 1.3 | 14.1 | 2.5* | 1 | 1.7 | 10.2
O=C(Nc1ccc(Cl)cc1)/C(=C/c1ccc([N+](=O)[O-])cc1)c1nc2ccccc2s1 | 5.4 | -5.6 | 1 | 0.9 | 1 | -5.9
Cc1ccc(NC(=S)N/N=C/c2cccn2Cc2ccccc2F)cc1 | · | · | · | · | · | -7.1
N=c1c(C(=O)NCc2ccco2)cc2c(=O)n3ccccc3nc2n1Cc1ccccc1 | 3.0 | 7.0 | 1 | 1 | 0.9 | -15.1
O=C(N/N=C/c1c(O)n(-c2ccc(Cl)cn2)c(=O)c2ccccc12)c1ccncc1 | 59.0* | -0.6 | 1.5 | 0.4 | 1.5 | -5.1
N=c1c(C(=O)NCc2ccc(F)cc2)cc2c(=O)n3ccccc3nc2n1Cc1ccco1 | 51.2* | -6.7 | 1.2 | 0.5 | 1.2 | -9.6
CCOC(=O)c1c(C)n(-c2ccc(C)cc2)c2c(C(C(C)=O)C(=O)O)c(Br)c(O)c(O)c12 (configuration not stated) | 72.3* | 8.6 | 0.7 | 0.3 | 0.6 | 1.7
CC(=O)OCCCNc1cc(Sc2nc3ccccc3s2)c2nonc2c1[N+](=O)[O-] | 62.5* | -67.5 | 0.6 | 0.4 | 0.5 | 3.6
Cc1[nH]n(-c2nc(-c3ccc(Cl)cc3)cs2)c(=O)c1N=Nc1ccc(O)cc1 | -4.9 | 9.3 | 1.1 | 1 | 1.1 | -8.6
C/C(=N\NC(=O)c1ccccn1)c1ccc(Cl)cc1 | · | · | · | · | · | -21.3
CCn1c(SCC(=O)N2CCN(c3ccccc3)CC2)nnc1-c1ccncc1 | 15.3 | 2.7 | 2.6* | 0.8 | 1.7 | -3.8
SMILES | Diaphorase inh | G6PDH CS | PMI act hi M6P | Diaphorase act | PMI activator | Tb hexokinase
O=C(NNC(=O)c1cc(O)c(O)c(O)c1)NC1CCCCC1 | 50.5* | 14.8 | 0.9 | 0.5 | 0.5 | 4.6
C/C(=C\c1ccccc1)C(=O)NCCc1ccccc1 | 10.7 | 8.5 | 0.9 | 0.9 | 0.9 | 6.2
CN(C)Cc1cc(C(C)(C)C)c(O)c(C(C)(C)C)c1 | 35.5 | 2.7 | 0.5 | 0.6 | 0.8 | -0.9
O=[N+]([O-])c1cc(-c2ncccn2)c([N+](=O)[O-])s1 | 50.8* | 3.3 | 0.3 | 0.5 | 0.4 | -3.5
S=C(Nc1ccc2nsnc2c1)NC1CCCCC1 | 41.4 | 55.5* | 1.1 | 0.6 | 1.1 | 24.4
COc1ccc(CCNC(=O)Cn2c(=O)[nH]c3ccsc3c2=O)cc1OC | 4.7 | 4.4 | 1 | 1 | 1.1 | -4.4
COc1ccc(/C=C/C(=O)NC(=S)NNC(=O)c2cccnc2)cc1OC | 82.3* | -2.1 | 1.1 | 0.2 | 1 | -52.7
CC(C)C(=O)NNc1ccc(C(F)(F)F)cn1 | · | · | · | · | · | -4.1
CCCCCc1cc(=O)[nH]c(=S)[nH]1 | · | · | · | · | · | 6.5
Cc1[nH]c(=S)c(C#N)c2c1CCCC2 | 14.7 | -8.8 | 2* | 0.9 | 1.7 | -7.0
Oc1c(CN2CCc3ccccc3C2)cc(Cl)c2cccnc12 | 67.7* | 0.0 | 0.5 | 0.3 | 0.6 | 6.2
NC(=S)n1[nH]c(-c2ccc([N+](=O)[O-])cc2)c(N=Nc2ccc(O)cc2)c1=O | 20.2 | 5.6 | 1 | 0.8 | 0.9 | -13.2
Cc1ccc(C)c2c1[nH]c1ccccc12 | 23.0 | -6.3 | 0.9 | 0.8 | 0.9 | -7.5
O=C(O)COCC(=O)Nc1ccc(-n2nc(C(F)(F)F)cc2-c2cccs2)cc1 | · | · | · | · | · | -16.6
COc1ccc(C(C(=O)NCC2CCCO2)N(C(=O)CNC(=O)c2cccs2)c2ccc(C(C)=O)cc2)cc1OC (configuration not stated) | -9.1 | 6.8 | 1 | 1.1 | 0.9 | 0.4
CC(=O)Cc1nsc(NC(=O)c2ccc(-c3cccc(Cl)c3)o2)n1 | -0.3 | 1.7 | 1 | 1 | 1 | -44.9
O=C(NC1CCC(O)CC1)c1ccc(-c2ccc([N+](=O)[O-])cc2)o1 (configuration not stated) | · | · | · | · | · | -48.7
CCCCn1c(N)c(N(CC)C(=O)CSc2nnnn2-c2cc(C)ccc2C)c(=O)[nH]c1=O | -1.6 | -1.7 | 1.1 | 1 | 1.1 | -6.0
OCC(O)C1OC(Nc2ccc(Cl)cc2)C(O)C1O (configuration not stated) | · | · | · | · | · | -8.9
COc1ccccc1Nc1nnc(SCc2nnc(-c3cc(OC)c(OC)c(OC)c3)o2)s1 | 50.2* | -5.4 | 0.9 | 0.5 | 0.9 | -11.7
CNc1oc(Cc2ccccc2)nc1S(=O)(=O)c1ccc(Cl)cc1 | 53.5* | 3.2 | 0.7 | 0.5 | 1.1 | 0.4
CC(=O)c1cc(NC(=O)c2ccccc2)c(=O)oc1C | 5.2 | 5.4 | 2.1* | 0.9 | 1.7 | -9.0
Cc1ccc(/C=C2\SC(=S)N(/N=C/c3cc([N+](=O)[O-])ccc3O)C2=O)o1 | 62.9* | 12.1 | 1.6 | 0.4 | 1.3 | 44.3
